The nature of test [1]: inhibitors of TNFa-induced NFkB p65 translocation, primary screen, imaging, HUVEC, MLSMR starter and 10KST1 sets (AID 438;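 active = inhibition above 20% together with a positive visual image hit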;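 also: compound added about 3h40 before a 20 min TNFalpha stimulation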;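 as to inhibition: signal is the nuclear over cytoplasmic p65 intensity ratio per well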). Particulars: HUVEC TNFa-induced p65 nuclear translocation; cell count: measured here: nuclei count (cytotoxicity indicator), at 2.08 µM; inhibition: at 2 µM, stronger effect = higher value, 0% TNFa-plus-vehicle, 100% no-TNFa wells.
Test [2] can be described thus: endothelial E-selectin expression blockers – imaging, HUVEC, immunofluorescence, MLSMR starter and 10KST1 sets, primary screen (AID 487;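 active = visually confirmed hit in the image check and inhibition above 20%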;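 as to inhibition: signal is fraction of cell area covered by stained E-selectin grains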;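 as to nuclei count: 100% = median nuclei count of all wells on the same plate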). Particulars: HUVEC TNFalpha-induced E-selectin immunofluorescence imaging, at 2 µM; inhibition: stronger effect = higher value; nuclei count: measured here: cell number, toxicity.
A short description of test [3]: Primary imaging screen for DUSP6 inhibitors that restore phospho-Erk in transfected HeLa cells, chemical complementation (AID 609;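 active = compounds giving at least 50% inhibition in the cell-based MKP-3 phosphatase rescue imaging test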;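 as to inhibition: phospho-Erk level distribution per well compared with pooled transfected vehicle control wells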). Particulars: HeLa MKP-3 transfected, phospho-Erk imaging KS statistic, at 10 µM, cells stimulated with TPA for 15 min.
Test [4] addresses Dual specificity protein phosphatase 6 (Homo sapiens) (UniProt Q16828). The test is described as above. Particulars: HeLa MKP-3 transfected, phospho-Erk imaging KS statistic; at 10 µM; stronger effect = higher value; cells stimulated with TPA for 15 min.
In test [5] the target is Voltage-gated potassium channel subunit beta-2 (Rattus norvegicus) (UniProt P62483). Kind of test: inhibitors of rat Kvbeta2 reductase activity – biochemical, NADPH fluorescence, primary screen (AID 622;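 active = fluorescence slope higher than the sample average by over 3 SD, cut at about -0.22 in these data, passing the limit was not always enough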;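 also: slope of raw intensity against log time taken from 70 to 1610 s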). Particulars: recombinant KvBeta, 4-cyanobenzaldehyde reduction, at 10 µM, stronger effect = higher value.
Chain of Voltage-gated potassium channel subunit beta-2 (Rattus norvegicus) (P62483 whole entry, looked up): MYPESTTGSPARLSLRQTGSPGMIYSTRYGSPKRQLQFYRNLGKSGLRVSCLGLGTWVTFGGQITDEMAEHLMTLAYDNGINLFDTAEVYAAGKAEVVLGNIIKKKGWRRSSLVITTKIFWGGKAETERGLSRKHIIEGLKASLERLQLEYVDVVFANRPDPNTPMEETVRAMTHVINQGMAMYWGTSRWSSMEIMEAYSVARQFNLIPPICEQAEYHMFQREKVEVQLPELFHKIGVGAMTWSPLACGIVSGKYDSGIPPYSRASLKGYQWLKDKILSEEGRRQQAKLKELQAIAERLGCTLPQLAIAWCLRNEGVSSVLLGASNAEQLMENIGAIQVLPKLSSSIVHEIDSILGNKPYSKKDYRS
The target is the same in test [6]. Kind of test: enhancers of rat Kvbeta2 NADPH turnover – biochemical, NADPH fluorescence, primary screen (AID 623).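 Also: fluorescence intensity change per second fitted from 20 to 320 s.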 Particulars: Recombinant KvBeta, NADPH fluorescence decrease slope, 10 min; at 10 µM; stronger effect = lower value.
Test [7] deals with Muscarinic acetylcholine receptor M4 (Homo sapiens) (UniProt P08173). Description: M4-linked GIRK flux change, two-sided – cell-based, HEK293 M4/GIRK, thallium flux, BTC-AM, M4 allosteric agonist project, primary screen (AID 625;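 active = fluorescence slope after compound addition differing from the mean of all tested samples at 99.7% confidence, mostly higher but some lower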;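 also: thallium influx through GIRK channels coupled to M4 in HEK293 cells with BTC-AM dye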). Particulars: at 10 µM, actives lie on both sides. The method, boiled down: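 System: HEK293 cells with M4 receptor and GIRK channels | Incubation: Cells overnight at 37 °C, BTC-AM loading 1 h, reads 2 min total | Technique: Kinetic BTC-AM fluorescence sampled at 1 Hz, 10 s pre-addition baseline | Measure: Post-addition slope, 15–24 s, of baseline-normalized fluorescence | Control set: Carbachol positive, DMSO negative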
Chain of Muscarinic acetylcholine receptor M4 (Homo sapiens) (P08173 whole entry, looked up): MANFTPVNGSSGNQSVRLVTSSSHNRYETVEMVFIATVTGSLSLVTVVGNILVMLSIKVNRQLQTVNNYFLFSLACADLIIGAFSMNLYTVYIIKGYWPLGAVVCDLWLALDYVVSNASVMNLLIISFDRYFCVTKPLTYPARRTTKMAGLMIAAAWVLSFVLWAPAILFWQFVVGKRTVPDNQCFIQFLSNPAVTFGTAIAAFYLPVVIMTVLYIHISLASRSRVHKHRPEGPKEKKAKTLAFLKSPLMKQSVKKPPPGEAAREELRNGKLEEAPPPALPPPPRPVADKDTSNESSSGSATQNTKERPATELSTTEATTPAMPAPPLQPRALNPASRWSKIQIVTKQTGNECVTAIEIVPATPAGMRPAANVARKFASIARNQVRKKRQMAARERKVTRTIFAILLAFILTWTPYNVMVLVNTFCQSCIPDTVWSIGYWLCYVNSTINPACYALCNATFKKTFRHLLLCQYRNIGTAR

A short description of test [8]: inhibitors of larval lipid processing in zebrafish, primary screen, whole organism, PED6 fluorescence, gall bladder and intestine (AID 686;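 active = a full or partial loss of lipid-probe fluorescence in the fish gall bladder, intestine or both, judged by eye; inactive = no fluorescence loss, or compound toxic to the fish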;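 also: larvae 5 to 7 days old with five fish per well; signal comes from phospholipase A2 cleavage of quenched PED6 carried via bile; overnight exposure to compound and PED6 before scoring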). Particulars: Zebrafish larvae PED6 lipid processing, fluorescence scoring; screened at 20 µM (by protocol). The method, boiled down: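 Test system – live zebrafish larvae aged 5-7 days, whole organism · Buffer or medium – E3 fish medium · Reagent – quenched phospholipase substrate PED6, 100 nM final, ingested by larvae · Doses – 20 µM single dose · Incubation – overnight compound and PED6 incubation · Technique – visual fluorescence microscopy scoring of gall bladder, gut · Read-out basis – visual per-well fluorescence inhibition score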

A short description of test [9]: loss of swimming-algae plug formation – whole organism, Chlamydomonas reinhardtii, WT vs cilia-less mutant, absorbance, 96-well, primary screen (AID 463189;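 active = inhibition at or above 50% relative to wild type and mutant plate controls; inactive = inhibition below 50%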;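 also: 0% = wild type cc124 cells in DMSO and 100% = ciliumless bld1 mutant cells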). Particulars: Chlamydomonas reinhardtii gravitaxis, OD600 absorbance, 2 days; at 10 µM; stronger effect = higher value.
[10] abbreviates: measured here: cell density z-score.
Where [11] appears, read: measured here: nuclear c-Myc green intensity z-score.
[12] abbreviates: measured here: nuclear pErk red intensity z-score, stronger effect = higher value.

Calls of active or inactive are those of the source.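 The calls were made as follows, unless noted: active = NADPH fluorescence slope more negative than the mean of all samples by about 3 SD, 99.7% confidence; inactive = the rest.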

Chain of Dual specificity protein phosphatase 6 (Homo sapiens) (Q16828 whole entry, looked up): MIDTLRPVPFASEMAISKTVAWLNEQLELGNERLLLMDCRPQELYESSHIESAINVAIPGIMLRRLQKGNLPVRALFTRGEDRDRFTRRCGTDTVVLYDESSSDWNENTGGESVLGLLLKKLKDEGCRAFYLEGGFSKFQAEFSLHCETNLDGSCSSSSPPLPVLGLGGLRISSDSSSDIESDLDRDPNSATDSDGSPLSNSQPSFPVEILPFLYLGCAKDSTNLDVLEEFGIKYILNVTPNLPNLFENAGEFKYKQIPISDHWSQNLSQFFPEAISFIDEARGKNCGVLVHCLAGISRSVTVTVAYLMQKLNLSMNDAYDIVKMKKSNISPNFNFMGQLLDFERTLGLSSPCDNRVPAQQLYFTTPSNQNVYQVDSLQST

Usually inhibition stands for the change of the read-out against control, counted positive when it falls. As for `Cc1cc(=O)oc(C)c1C(=O)NC1CC(C)(C)NC(C)(C)C1`, the cell count in test [1] stood at 688. The inhibition in [1] is -8.3% (inactive); in test [2], -70.2% (inactive); in test [4], -10.1% (inactive); in test [9], 6.56% (inactive). Also, in [2], the nuclei count was 160%. Moreover, the z-score in [3] (setting [10]) is -0.541; in test [3] (setting [11]) it was 0.659; in test [3] (setting [12]), 0.228. Moreover, the fluorescence slope in test [5] was -0.463 (inactive); in [7], 0.00552 (inactive). In test [6], the NADPH fluorescence slope was -1.7e-05 (inactive). For the same compound, the compound was classed as inactive in [8].
For the compound `Nc1c(C(=O)NCc2ccco2)sc2nc(N3CCOCC3)c3c(c12)CCCC3`, in test [1], the cell count came out at 510. Further, the inhibition in test [1] is -3.3% (inactive); in [2], 21.6% (inactive); in [4], 7.93% (inactive); in test [9] it was 7.67% (inactive). Besides, in test [2], the nuclei count stood at 169%. Further, the z-score in test [3] (setting [10]) was -0.827; in [3] (setting [11]), 1.22; in test [3] (setting [12]) it was 1.35. Moreover, the fluorescence slope is -0.0309 (active) in test [5] and 0.00375 (inactive) in [7]. For the same compound, the NADPH fluorescence slope in [6] is 4.6e-08 (inactive). Also, the outcome in test [8] was inactive.
As to `CCC(=O)NC1(C(F)(F)F)C(=O)Nc2c1c(=O)[nH]c(=O)n2Cc1ccco1` (centres undefined), in test [1], the cell count came out at 652. Further, the inhibition was -2.8% (inactive) in [1], -96.3% (inactive) in [2], 1.04% (inactive) in [4] and 9.21% (inactive) in test [9]. In test [2], this compound displayed a nuclei count of 167%. Besides, the z-score is -1.08 in test [3] (setting [10]), 0.161 in test [3] (setting [11]) and 0.694 in test [3] (setting [12]). Further, the figures for the fluorescence slope in test [5] and in test [7] were -0.497 (inactive) and 0.00505 (inactive), respectively. In addition, the NADPH fluorescence slope in [6] is -8.6e-05 (inactive). In addition, the call in test [8] was inactive.
Regarding `COc1ccc(/C(O)=C2\C(=O)C(=O)N(c3cc(C)on3)C2c2ccccc2OC)cc1C` (centres undefined), in [1], the cell count was 556. In addition, the inhibition in test [1] was -11.7% (inactive); in test [2], 9.9% (inactive); in test [4] it was -8.27% (inactive); in [9], -0.426% (inactive). For the same compound, in test [2], the nuclei count is 118%. In addition, the z-score in test [3] (setting [10]) is -1.41; in test [3] (setting [11]), -1.49; in test [3] (setting [12]), -1.43. For the same compound, the fluorescence slope in test [5] was -0.473 (inactive); in [7], 0.00597 (inactive). For the same compound, the NADPH fluorescence slope in test [6] is -2.1e-05 (inactive). In [8], the compound was called inactive.
Turning to `COC(=O)c1ccc(CSc2nc(N3CCOCC3)c3c(c2C#N)CC(C)(C)OC3)o1`, the cell count in test [1] was determined as 563. The inhibition in [1] is -4.2% (inactive); in [2], -97.4% (inactive); in test [4], 1.63% (inactive); in [9] it was 6.95% (inactive). Besides, the nuclei count in [2] was found to be 151%. In addition, the z-score in [3] (setting [10]) is 0.813; in test [3] (setting [11]), -0.6; in test [3] (setting [12]), 1.8. Moreover, the fluorescence slope in test [5] is -0.461 (inactive); in [7], 0.00467 (inactive). In addition, the NADPH fluorescence slope in [6] was -0.000112 (inactive). The result in test [8] was inactive.
Consider `Cn1c(=O)n(CC(=O)Nc2ccccc2)c2ccccc21`, for which the cell count in test [1] came to 382. The inhibition is -4.5% (inactive) in test [1], -15.2% (inactive) in test [2], 22.3% (inactive) in test [4] and -5.61% (inactive) in test [9]. In test [2], this compound had a nuclei count of 152%. The z-score in test [3] (setting [10]) is -0.194; in test [3] (setting [11]) it was 0.676; in [3] (setting [12]), -0.438. The fluorescence slope is -0.453 (inactive) in test [5] and 0.0039 (inactive) in [7]. Also, the NADPH fluorescence slope in test [6] is -0.000119 (inactive). In test [8], the compound was classed as inactive.
`N/C(=N\S(=O)(=O)c1ccc(Cl)s1)c1ccccc1`: the cell count in [1] was found to be 671. The inhibition in test [1] was -8.3% (inactive); in test [2] it was -77.1% (inactive); in test [4], 7.83% (inactive); in test [9], 19.3% (inactive). In [2], this compound gave a nuclei count of 150%. Besides, the values for the z-score in [3] (setting [10]), in test [3] (setting [11]) and in [3] (setting [12]) were 1.62, -1.89 and -1.41, respectively. Further, the fluorescence slope in test [5] is -0.473 (inactive); in test [7] it was 0.00465 (inactive). Further, in [6], the NADPH fluorescence slope is -4.6e-05 (inactive). Also, in test [8], the compound was classed as inactive.
Turning to `N#Cc1nc(COc2ccccc2Cl)oc1NCc1ccc(F)cc1`, the cell count in test [1] came to 432. Further, the inhibition was -1.7% (inactive) in test [1], -89.3% (inactive) in test [2], 2.71% (inactive) in [4] and -1.44% (inactive) in test [9]. Moreover, the nuclei count in test [2] came out at 182%. Also, the z-score in [3] (setting [10]) is -1.38; in test [3] (setting [11]), 0.104; in test [3] (setting [12]), 0.625. Also, the fluorescence slope in test [5] is -0.373 (inactive); in test [7], 0.00509 (inactive). Further, in test [6], the NADPH fluorescence slope is -3.8e-05 (inactive). Further, the outcome in [8] was inactive.
Regarding `CCCCOc1ccc(C(=O)NCC(=O)NCC(=O)OCC)cc1`, in [1], the cell count came to 357. Also, the inhibition is -8.2% (inactive) in [1], -101% (inactive) in test [2], -6.59% (inactive) in test [4] and -13.2% (inactive) in [9]. In [2], this compound displayed a nuclei count of 108%. The z-score is -0.206 in test [3] (setting [10]), 0.434 in [3] (setting [11]) and -0.573 in test [3] (setting [12]). Also, the fluorescence slope in test [5] is -0.49 (inactive); in test [7], 0.00496 (inactive). Also, the NADPH fluorescence slope in test [6] was 4.9e-06 (inactive). Besides, the compound was classed as inactive in [8].
As to `CC(O)CNc1nc2c(c(=O)n(C)c(=O)n2C)n1CCc1ccccc1` (centres undefined), the cell count in test [1] worked out at 710. Moreover, the inhibition in test [1] is -2.3% (inactive); in [2], -92.1% (inactive); in test [4] it was 5.95% (inactive); in [9], 23% (inactive). Moreover, the nuclei count in [2] amounted to 180%. The figures for the z-score in test [3] (setting [10]), in test [3] (setting [11]) and in [3] (setting [12]) were 0.422, -1.99 and 1.04, respectively. For the same compound, the fluorescence slope in test [5] is -0.464 (inactive); in test [7], 0.00739 (inactive). In addition, in [6], the NADPH fluorescence slope is -0.000209 (active). Further, in test [8], the result was inactive.
Consider `CCCCSc1nnc2n(CCc3ccccc3)c(=O)c3c4c(sc3n12)COC(C)(C)C4`, for which, in [1], the cell count stood at 533. Further, the inhibition in test [1] was -4.4% (inactive); in test [2] it was -25.9% (inactive); in test [4], 11.9% (inactive); in [9] it was 129% (active). The same compound yielded a nuclei count in [2] of 170%. For the same compound, the z-score in test [3] (setting [10]) was 1.42; in test [3] (setting [11]) it was -1.24; in [3] (setting [12]), 0.334. The fluorescence slope in test [5] was -0.334 (inactive); in test [7] it was 0.00807 (inactive). The NADPH fluorescence slope in test [6] was -6.5e-06 (inactive). For the same compound, the call in test [8] was inactive.
Turning to `Oc1oc(-c2ccco2)nc1C=Nc1cccc(Cl)c1`, in [1], the cell count was 562. Moreover, the inhibition is 5.6% (inactive) in test [1], -19% (inactive) in test [2], -12.6% (inactive) in [4] and -1.6% (inactive) in test [9]. Further, the nuclei count in test [2] was found to be 131%. Moreover, the z-score in test [3] (setting [10]) is -0.184; in test [3] (setting [11]) it was -1.01; in test [3] (setting [12]), 0.105. In addition, the fluorescence slope in test [5] was -0.449 (inactive); in test [7], 0.00392 (inactive). Besides, in [6], the NADPH fluorescence slope is -0.000133 (inactive). For the same compound, in test [8], the call was inactive.
As for `CC(C)CN1C(=O)c2ccc(C(=O)Nc3ccccn3)cc2C1=O`, the cell count in test [1] was 669. The inhibition was -5.4% (inactive) in test [1], 50% (inactive) in test [2], -11.4% (inactive) in [4] and -7.05% (inactive) in test [9]. In test [2], this compound came in with a nuclei count of 136%. For the same compound, the z-score is -1.42 in [3] (setting [10]), 1.32 in [3] (setting [11]) and -0.345 in test [3] (setting [12]). Further, the fluorescence slope in test [5] was -0.495 (inactive); in test [7], 0.00831 (inactive). In addition, the NADPH fluorescence slope in test [6] is -4.7e-05 (inactive). For the same compound, the outcome in [8] was inactive.

The values above are taken from PubChem BioAssay.
